According to ChEMBL document CHEMBL1131020, “Synthesis of 7,8-(methylenedioxy)-1-phenyl-3,5-dihydro-4H-2, 3-benzodiazepin-4-ones as novel and potent noncompetitive AMPA receptor antagonists” (J Med Chem, 1998):

How the values were obtained:
[1] = organism: Rattus norvegicus; assay: In vitro inhibition of AMPA activated current in xenopus oocytes expressing rat cerebral cortex poly(A)+ RNA.; assay type: functional
In short: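 Two-electrode voltage clamp, holding -70 mV, of Xenopus oocytes injected with ~25 ng rat cerebral cortex poly(A)+ RNA, superfused in Ringer. Baseline current from 10 μM AMPA. Antagonist at increasing concentrations preapplied ~30 s, then coapplied with 10 μM AMPA. IC50 from four-parameter logistic fit to pooled data of 3–4 experiments, mean ± SEM.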

[2] = test system: Mus musculus; assay: In vivo anticonvulsant activity in mouse determined by maximum electroshock induced seizure (MES) assay; assay type: functional
In short: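 Male NSA mice; compound in 10% Tween-80/water, iv, 5 min before test. Corneal electrodes deliver 50 mA, 60 pulses/s, 0.8-ms pulse width, 1-s d.c. Protection means no tonic hindlimb extension >90° within 30 s. Screened at 10 mg/kg (n = 8), then 4–5 doses (n = 15–24/dose). ED50 with 95% CI by Litchfield–Wilcoxon.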

Structure (SMILES)	IC50 [1]	ED50 [2]
COc1cc2c(cc1OC)C(c1ccc(N)cc1)=NNC(=O)C2	180 µM	> 10 mg/kg
Nc1ccc(C2=NNC(=O)Cc3cc4c(cc32)OCO4)cc1	2.7 µM	2.8 mg/kg
O=C1Cc2cc3c(cc2C(c2ccc(F)cc2)=NN1)OCO3	62 µM	> 10 mg/kg
O=C1Cc2cc3c(cc2C(c2ccccc2)=NN1)OCO3	21 µM	12.9 mg/kg
O=C1Cc2cc3c(cc2C(c2ccc([N+](=O)[O-])cc2)=NN1)OCO3	56 µM	> 10 mg/kg
Cc1ccc(C2=NNC(=O)Cc3cc4c(cc32)OCO4)cc1	15 µM	16 mg/kg
COc1ccc(C2=NNC(=O)Cc3cc4c(cc32)OCO4)cc1	23 µM	
CC1=NN=C(c2ccc(N)cc2)c2cc3c(cc2C1)OCO3 [GYKI-52466]	6.9 µM	4.6 mg/kg
